The source made the active and inactive calls. The calls are words filed in the database; no cut-off is given here.
Legend:
[1] = target: T1, ATP-dependent translocase ABCB1 (Homo sapiens, UniProt P08183); assay: Inhibition of P-gp in human HCT-15 cells assessed as increase in green fluorescence intensity at 0.1 to 10 uM incubated for 15 mins followed by incubation with EFFLUX-ID Green Detection Reagent and Hoeschst-33342 dye and measured after 30 mins by fluorescence analysis; format: cell-based; settings: hct-15, 0.25 h, dose 0.1-10 µM
Outline: (§1)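 5000 cells/well in phenol-red-free medium plated 24 h before; compounds 0.1, 1, 10 µM for 15 min, then EFLUXX-ID Green reagent (1:200) plus Hoechst-33342 1 µg/mL, 30 min 37 °C. Widefield imaging; median green intensity from 250 cells per well normalized to untreated wells. Mean ± SD of three wells; one-tailed t-test.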

[2] = target: T1, ATP-dependent translocase ABCB1; assay: Inhibition of P-gp in human HCT-15 cells assessed as increase in green fluorescence intensity at 1 to 10 uM incubated for 15 mins followed by incubation with EFFLUX-ID Green Detection Reagent and Hoeschst-33342 dye and measured after 30 mins by fluorescence analysis; format: cell-based; settings: hct-15, 0.25 h, dose 1-10 µM; outline: as §1
[3] = system: A704; assay: Coadjutant activity against multidrug resistance in human A704 cells assessed as potentiation of vincristine-induced cell growth inhibition at 0.25 to 4 uM incubated for 72 hrs in presence of 0.2 uM vincristine by SiR-DNA/CellTox Green Dye based fluorescence analysis; format: functional; settings: dose 0.25-4 µM
Outline: (§2)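 Growth by live-cell imaging: 500 cells/well plated with SiR-DNA and CellTox Green dye; serial dilutions in phenol-red-free complete medium added next day. Imaged at addition and at 72 h. Live cells = SiR-DNA nuclei minus CellTox-positive dead cells; percentage growth calculated. Three technical replicates; two-tailed t-test. Inhibitor paired with anticancer drug at fixed or scaled levels.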

[4] = system: HGC-27; assay: Coadjutant activity against multidrug resistance in human HGC-27 cells assessed as potentiation of vincristine-induced cell growth inhibition by measuring cell growth at 4 uM incubated for 72 hrs in presence of 0.02 to 20 uM vincristine by SiR-DNA/CellTox Green Dye based fluorescence analysis; format: functional; parameters: scale not given: the % may be the effect or the level left; outline: as §2
[5] = system: HuP-T3; assay: Coadjutant activity against multidrug resistance in human Hup-T3 cells assessed as potentiation of vincristine-induced cell growth inhibition by measuring cell growth at 4 uM incubated for 72 hrs in presence of 0.02 to 20 uM vincristine by SiR-DNA/CellTox Green Dye based fluorescence analysis; format: functional; parameters: scale not given: the % may be the effect or the level left; outline: as §2
[6] = system: HT-29; assay: Coadjutant activity against multidrug resistance in human HT-29 cells assessed as potentiation of vincristine-induced cell growth inhibition at 4 uM incubated for 72 hrs in presence of 0.02 to 20 uM vincristine by SiR-DNA/CellTox Green Dye based fluorescence analysis; format: functional; outline: as §2
[7] = system: A498; assay: Coadjutant activity against multidrug resistance in human A498 cells assessed as potentiation of vincristine-induced cell growth inhibition by measuring cell growth at 4 uM incubated for 72 hrs in presence of 0.02 to 20 uM vincristine by SiR-DNA/CellTox Green Dye based fluorescence analysis; format: functional; parameters: scale not given: the % may be the effect or the level left; outline: as §2
[8] = system: A704; assay: Coadjutant activity against multidrug resistance in human A704 cells assessed as potentiation of vincristine-induced cell growth inhibition by measuring cell growth at 4 uM incubated for 72 hrs in presence of 0.02 to 20 uM vincristine by SiR-DNA/CellTox Green Dye based fluorescence analysis; format: functional; parameters: scale not given: the % may be the effect or the level left; outline: as §2
[9] = system: SK-HEP1; assay: Cytotoxicity against human SK-HEP1 cells assessed as inhibition of cell growth at 4 uM incubated for 72 hrs by SiR-DNA/CellTox Green Dye based fluorescence analysis; format: toxicity; settings: sk-hep1, 72 h
Outline: (§3)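 Single-agent control at 4 µM, no anticancer drug. 500 cells/well with SiR-DNA and CellTox Green; imaged at addition and 72 h. Live count = total nuclei minus dead cells, expressed as percent growth. Three technical replicates.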

[10] = Cytotoxicity against human HGC-27 cells assessed as inhibition of cell growth at 4 uM incubated for 72 hrs by SiR-DNA/CellTox Green Dye based fluorescence analysis relative to control; format: toxicity; outline: as §3
[11] = system: HuP-T3; assay: Cytotoxicity against human Hup-T3 cells assessed as inhibition of cell growth at 4 uM incubated for 72 hrs by SiR-DNA/CellTox Green Dye based fluorescence analysis; format: toxicity; settings: hup-t3, 72 h; outline: as §3
[12] = Cytotoxicity against human A498 cells assessed as inhibition of cell growth at 4 uM incubated for 72 hrs by SiR-DNA/CellTox Green Dye based fluorescence analysis relative to control; format: toxicity; outline: as §3
[13] = system: A498; assay: Coadjutant activity against multidrug resistance in human A498 cells assessed as potentiation of etoposide-induced cell growth inhibition at 4 uM incubated for 72 hrs in presence of 0.04 to 40 uM etoposide by SiR-DNA/CellTox Green Dye based fluorescence analysis; format: functional; outline: as §2
[14] = system: SK-HEP1; assay: Coadjutant activity against multidrug resistance in human SK-HEP1 cells assessed as potentiation of cisplatin-induced cell growth inhibition at 4 uM incubated for 72 hrs in presence of 0.1 to 100 uM cisplatin by SiR-DNA/CellTox Green Dye based fluorescence analysis; format: functional
Outline: (§4)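 Cisplatin co-treatment, 72 h imaging growth assay (SiR-DNA nuclei minus CellTox Green dead cells, 500 cells/well, phenol-red-free medium). Combinations: inhibitor fixed with cisplatin 0.1–100 µM, or cisplatin fixed at 0.25 µM with inhibitor 0.25–4 µM. Three technical replicates, mean ± SD; two-tailed t-test.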

[15] = system: SK-HEP1; assay: Coadjutant activity against multidrug resistance in human SK-HEP1 cells assessed as potentiation of cisplatin-induced cell growth inhibition at 0.25 to 4 uM incubated for 72 hrs in presence of 0.25 uM cisplatin by SiR-DNA/CellTox Green Dye based fluorescence analysis; format: functional; settings: dose 0.25-4 µM; outline: as §4
[16] = system: HMC3; assay: Cytotoxicity against human HMC3 cells assessed as effect on cell viability at 0.1 to 100 uM incubated for 24 to 72 hrs by MTT assay; format: toxicity, cell-based; settings: hmc3, 100 µM, dose lower 0.1 µM, time lower 24 hrs, dose upper 100 µM, time upper 72 hrs
Outline: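 HMC3 microglia in high-glucose DMEM/10% FBS, 37 °C 5% CO2, treated 0.1–100 µM for 24, 48 or 72 h; vehicle-treated controls. MTT 0.5 mg/mL, 4 h 37 °C, formazan dissolved in DMSO, read at 540 nm; viability as percent of control. Three independent experiments in triplicate, mean ± S.E.M., one-way ANOVA with Tukey.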

[17] = target: Voltage-dependent L-type calcium channel subunit alpha-1C (Rattus norvegicus, UniProt P22002); assay: Inhibition of Cav1.2 in Wistar rat tail artery smooth muscle cells assessed as inhibition of Ba2+ current at 0.3 to 10 uM at holding potential of -50 mV by whole cell patch clamp analysis; format: toxicity, tissue-based; settings: dose 0.3-10 µM
Outline: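 Freshly dissociated rat tail main artery myocytes (collagenase XI, 37 °C). Whole-cell patch clamp, 20–22 °C; Cs-based internal, external with 30 mM TEA and 5 mM Ba2+. IBa1.2 evoked by 250-ms steps to 10 mV from −50 mV at 0.067 Hz; compound added cumulatively 0.3–10 µM; leak subtracted using 10 µM nifedipine. Amplitude as percent of control, n = 5.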

T1 sequence (P08183 whole entry): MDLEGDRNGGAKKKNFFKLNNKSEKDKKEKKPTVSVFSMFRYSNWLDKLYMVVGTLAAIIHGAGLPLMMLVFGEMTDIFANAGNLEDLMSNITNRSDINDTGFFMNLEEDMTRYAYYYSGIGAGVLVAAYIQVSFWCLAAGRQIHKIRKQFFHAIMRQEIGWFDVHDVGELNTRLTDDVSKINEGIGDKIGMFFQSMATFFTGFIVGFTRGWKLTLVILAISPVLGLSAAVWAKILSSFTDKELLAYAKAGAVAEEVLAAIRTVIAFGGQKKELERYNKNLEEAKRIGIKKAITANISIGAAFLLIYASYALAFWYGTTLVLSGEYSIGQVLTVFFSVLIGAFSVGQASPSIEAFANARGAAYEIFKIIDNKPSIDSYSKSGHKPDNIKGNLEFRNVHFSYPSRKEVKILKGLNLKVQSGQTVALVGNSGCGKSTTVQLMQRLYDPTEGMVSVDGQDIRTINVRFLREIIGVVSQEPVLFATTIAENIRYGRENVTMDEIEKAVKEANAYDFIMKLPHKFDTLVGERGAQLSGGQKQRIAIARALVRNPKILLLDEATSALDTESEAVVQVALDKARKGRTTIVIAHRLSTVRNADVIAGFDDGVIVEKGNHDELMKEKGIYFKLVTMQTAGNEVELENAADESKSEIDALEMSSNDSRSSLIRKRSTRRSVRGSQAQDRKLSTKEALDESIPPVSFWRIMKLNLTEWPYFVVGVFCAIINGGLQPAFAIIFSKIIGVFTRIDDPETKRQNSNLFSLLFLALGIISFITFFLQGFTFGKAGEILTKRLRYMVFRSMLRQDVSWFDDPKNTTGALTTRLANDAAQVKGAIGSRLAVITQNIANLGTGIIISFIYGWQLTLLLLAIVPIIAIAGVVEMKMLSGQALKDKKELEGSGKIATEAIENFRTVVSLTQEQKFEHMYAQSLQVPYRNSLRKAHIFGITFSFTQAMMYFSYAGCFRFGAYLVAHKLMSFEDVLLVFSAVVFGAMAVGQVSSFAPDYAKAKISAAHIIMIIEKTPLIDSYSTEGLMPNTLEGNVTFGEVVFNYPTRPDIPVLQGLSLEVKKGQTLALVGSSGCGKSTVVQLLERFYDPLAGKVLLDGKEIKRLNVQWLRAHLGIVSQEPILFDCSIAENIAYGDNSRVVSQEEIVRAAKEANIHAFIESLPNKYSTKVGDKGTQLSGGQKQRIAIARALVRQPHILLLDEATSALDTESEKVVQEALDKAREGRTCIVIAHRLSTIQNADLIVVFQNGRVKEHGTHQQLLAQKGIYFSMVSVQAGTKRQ
Chain of Voltage-dependent L-type calcium channel subunit alpha-1C (P22002 whole entry): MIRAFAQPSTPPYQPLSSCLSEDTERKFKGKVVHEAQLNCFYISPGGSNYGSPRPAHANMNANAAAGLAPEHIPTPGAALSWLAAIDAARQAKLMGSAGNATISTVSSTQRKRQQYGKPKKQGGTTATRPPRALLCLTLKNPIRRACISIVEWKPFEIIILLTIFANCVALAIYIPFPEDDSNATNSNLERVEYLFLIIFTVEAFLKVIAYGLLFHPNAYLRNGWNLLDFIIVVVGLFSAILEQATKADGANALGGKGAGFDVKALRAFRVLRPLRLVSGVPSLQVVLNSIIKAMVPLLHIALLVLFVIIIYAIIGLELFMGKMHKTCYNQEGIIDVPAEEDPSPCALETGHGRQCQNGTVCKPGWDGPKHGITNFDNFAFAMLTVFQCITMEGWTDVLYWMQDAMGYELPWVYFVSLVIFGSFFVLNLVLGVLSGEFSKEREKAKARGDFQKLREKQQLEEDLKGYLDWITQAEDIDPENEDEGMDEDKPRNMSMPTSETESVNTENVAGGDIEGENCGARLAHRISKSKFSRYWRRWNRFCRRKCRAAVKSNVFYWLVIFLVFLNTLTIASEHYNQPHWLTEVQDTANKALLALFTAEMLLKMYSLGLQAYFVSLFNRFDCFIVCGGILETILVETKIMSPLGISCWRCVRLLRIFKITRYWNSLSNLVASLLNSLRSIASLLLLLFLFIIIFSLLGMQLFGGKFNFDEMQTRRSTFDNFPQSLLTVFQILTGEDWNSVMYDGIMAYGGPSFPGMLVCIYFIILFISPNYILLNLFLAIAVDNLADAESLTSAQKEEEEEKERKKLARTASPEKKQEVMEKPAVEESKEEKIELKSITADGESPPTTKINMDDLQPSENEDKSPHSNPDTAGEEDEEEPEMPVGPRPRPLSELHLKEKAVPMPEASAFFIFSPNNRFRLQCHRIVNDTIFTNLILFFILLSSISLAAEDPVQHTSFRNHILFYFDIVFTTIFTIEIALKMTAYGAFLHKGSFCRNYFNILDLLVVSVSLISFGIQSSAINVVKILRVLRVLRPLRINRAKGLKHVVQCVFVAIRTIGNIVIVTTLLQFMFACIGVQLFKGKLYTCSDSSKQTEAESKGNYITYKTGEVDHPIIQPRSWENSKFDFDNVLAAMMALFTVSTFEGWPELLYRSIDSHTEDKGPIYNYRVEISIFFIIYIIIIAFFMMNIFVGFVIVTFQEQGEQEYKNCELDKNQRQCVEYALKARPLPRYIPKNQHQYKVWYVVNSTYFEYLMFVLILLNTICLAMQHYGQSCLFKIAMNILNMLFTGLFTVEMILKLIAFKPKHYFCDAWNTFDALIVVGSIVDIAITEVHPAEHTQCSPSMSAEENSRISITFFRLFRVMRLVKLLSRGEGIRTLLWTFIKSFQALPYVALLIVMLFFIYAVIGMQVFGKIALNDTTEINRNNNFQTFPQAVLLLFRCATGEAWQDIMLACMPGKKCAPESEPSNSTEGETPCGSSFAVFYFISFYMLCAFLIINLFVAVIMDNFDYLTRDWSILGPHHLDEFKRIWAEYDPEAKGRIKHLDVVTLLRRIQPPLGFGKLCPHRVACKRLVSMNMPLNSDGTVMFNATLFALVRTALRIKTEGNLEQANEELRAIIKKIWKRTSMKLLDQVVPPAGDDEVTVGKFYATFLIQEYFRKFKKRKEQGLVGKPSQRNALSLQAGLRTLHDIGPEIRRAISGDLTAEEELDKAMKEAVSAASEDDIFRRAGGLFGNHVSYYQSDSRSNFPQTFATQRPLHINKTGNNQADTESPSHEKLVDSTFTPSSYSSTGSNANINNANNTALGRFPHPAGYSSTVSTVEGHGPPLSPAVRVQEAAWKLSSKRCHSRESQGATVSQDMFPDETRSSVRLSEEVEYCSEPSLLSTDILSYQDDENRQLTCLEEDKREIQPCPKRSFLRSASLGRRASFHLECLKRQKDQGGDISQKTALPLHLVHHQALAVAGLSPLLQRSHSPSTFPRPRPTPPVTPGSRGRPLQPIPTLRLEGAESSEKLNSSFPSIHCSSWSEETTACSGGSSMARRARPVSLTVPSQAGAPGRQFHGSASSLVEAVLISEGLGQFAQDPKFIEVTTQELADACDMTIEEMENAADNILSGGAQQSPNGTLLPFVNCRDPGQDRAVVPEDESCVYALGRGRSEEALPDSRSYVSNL

O=C(Nc1ccccc1)c1ccccc1OCc1nc2cc3cccnc3cc2nc1COc1ccccc1C(=O)Nc1ccccc1
inhibition (INH) [1]: Active | inhibition (INH) [2]: Active | Activity [3]: Active | Activity [4]: 50% | Activity [5]: 50% | Activity [6]: Active | Activity [7]: 50% | Activity [8]: 50% | Activity [9]: Non-Toxic | inhibition at 72 h, 4 µM [10]: 40% | Activity [11]: Non-Toxic | inhibition at 72 h, 4 µM [12]: 20% | Activity [13]: Active | Activity [14]: inactive | Activity [15]: inactive | Activity [16]: Non-Toxic | inhibition (INH) [17]: Not Active
